This note sets out measurements from ChEMBL document CHEMBL1141405, “Design and synthesis of novel sulfonamide-containing bradykinin hB2 receptor antagonists. 2. Synthesis and structure-activity relationships of alpha,alpha-cycloalkylglycine sulfonamides” (J Med Chem, 2007).

Assay [1] addresses T1, B2 bradykinin receptor (Cavia porcellus) (UniProt O70526).
T1 sequence (whole entry): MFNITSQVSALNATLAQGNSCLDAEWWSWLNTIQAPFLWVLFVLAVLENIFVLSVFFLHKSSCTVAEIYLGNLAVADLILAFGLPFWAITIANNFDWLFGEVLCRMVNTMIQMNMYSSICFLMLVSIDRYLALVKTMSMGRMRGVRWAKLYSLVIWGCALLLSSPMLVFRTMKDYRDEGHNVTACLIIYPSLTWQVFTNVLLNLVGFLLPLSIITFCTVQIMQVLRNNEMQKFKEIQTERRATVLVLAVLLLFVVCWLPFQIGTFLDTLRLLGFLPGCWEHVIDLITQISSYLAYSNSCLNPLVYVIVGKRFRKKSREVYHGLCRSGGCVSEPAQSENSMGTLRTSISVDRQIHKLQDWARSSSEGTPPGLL
The assay can be described thus: Inhibition of BK-induced bronchoconstriction in Dunkin Hartley guinea pig at 100 nmol/kg, it. It is filed as functional. Further details: scale not given: the % may be the effect or the level left. The method in brief:
(§1)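 Compound was given intratracheally to anaesthetized guinea pigs. Five min later, BK (10 nmol/kg iv) challenge was given and repeated every 30 min for 210 min. Pulmonary insufflation pressure was monitored. Result is Σ%: residual BK response as % of basal, normalized to control at 5–210 min time points, expressed as % of theoretical maximum.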

The target of assay [2] is Muscarinic acetylcholine receptor (Homo sapiens) (UniProt P20309+P08173+P11229+P08172+P08912). The assay can be described thus: Activity at muscarinic receptor at 1 uM. It counts as protein assay.
The species entered for assay [3] is Homo sapiens. Kind of assay: Activity at nicotinic receptor at 1 uM.
For assay [4], the target named is T1, B2 bradykinin receptor (Cavia porcellus). The assay can be described thus: Effect on BK-induced hypotension in Dunkin Hartley guinea pig at 100 nmol/kg, it. It is filed as functional. The method in brief:
(§2)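 Compound was given intratracheally to anaesthetized guinea pigs. Five min later, BK (10 nmol/kg iv) challenge was given and repeated every 30 min for 210 min. Blood pressure was monitored. Result is Σ%: residual BK response as % of basal, normalized to control at each observation time (5–210 min), expressed as % of theoretical maximum.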

Assay [5] shares this target. Kind of assay: Inhibition of BK-induced bronchoconstriction in Dunkin Hartley guinea pig at 10 nmol/kg, it. It is filed as functional. Further details: scale not given: the % may be the effect or the level left. The method in brief: as §1
Assay [6] shares this target. The assay can be described thus: Inhibition of BK-induced bronchoconstriction in Dunkin Hartley guinea pig at 30 nmol/kg, it. It is filed as functional. Further details: scale not given: the % may be the effect or the level left. The method in brief:
as §1

For assay [7], the target named is T2, B1 bradykinin receptor (Homo sapiens, UniProt P46663).
T2 sequence (P46663 whole entry): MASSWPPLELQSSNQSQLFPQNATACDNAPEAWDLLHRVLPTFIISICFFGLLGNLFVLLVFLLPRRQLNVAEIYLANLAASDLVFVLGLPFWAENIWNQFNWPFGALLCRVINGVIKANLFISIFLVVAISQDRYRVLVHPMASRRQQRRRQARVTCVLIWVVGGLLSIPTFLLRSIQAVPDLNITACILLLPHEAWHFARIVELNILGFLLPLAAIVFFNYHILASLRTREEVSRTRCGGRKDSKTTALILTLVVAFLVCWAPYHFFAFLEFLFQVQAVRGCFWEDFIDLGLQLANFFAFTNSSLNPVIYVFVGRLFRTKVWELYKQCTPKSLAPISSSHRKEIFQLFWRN
Kind of assay: Binding affinity to human bradykinin B1 receptor.

The target of assay [8] is T1, B2 bradykinin receptor (Cavia porcellus). The assay can be described thus: Effect on BK-induced hypotension in Dunkin Hartley guinea pig at 300 nmol/kg, it. It is filed as functional. The method in brief: as §2
For assay [9] the target is unchanged. Kind of assay: Inhibition of BK-induced bronchoconstriction in Dunkin Hartley guinea pig at 300 nmol/kg, it. It is filed as functional. Further details: scale not given: the % may be the effect or the level left. The method in brief: as §1
Assay [10] concerns the target T3, B2 bradykinin receptor (Cavia porcellus, UniProt O70526).
T3 sequence (O70526 whole entry): T1 sequence (whole entry)
Kind of assay: Antagonist potency on BK-induced contraction of guinea pig ileum longitudinal smooth muscle. It counts as functional, tissue-based. The note with it: read-out: pA2 (converted).

Assay [11] addresses T4, B2 bradykinin receptor (Homo sapiens, UniProt P30411).
T4 sequence (P30411 whole entry): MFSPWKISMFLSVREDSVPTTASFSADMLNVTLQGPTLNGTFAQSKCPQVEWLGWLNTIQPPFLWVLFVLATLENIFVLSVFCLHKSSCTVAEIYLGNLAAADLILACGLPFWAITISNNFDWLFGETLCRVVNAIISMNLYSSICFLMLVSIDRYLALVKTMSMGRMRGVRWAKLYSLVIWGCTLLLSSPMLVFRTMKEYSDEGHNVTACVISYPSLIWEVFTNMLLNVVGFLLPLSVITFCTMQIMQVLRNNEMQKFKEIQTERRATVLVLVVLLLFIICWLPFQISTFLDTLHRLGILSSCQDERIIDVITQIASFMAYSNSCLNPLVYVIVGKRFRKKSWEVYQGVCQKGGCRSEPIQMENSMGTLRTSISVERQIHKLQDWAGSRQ
The assay can be described thus: Antagonist potency at human bradykinin B2 receptor assessed as effect on inositol monophosphate accumulation in CHOdhfr- cells. It is filed as functional, cell-based. As to conditions: read-out: pA2 (converted). The method in brief:
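pA2 derived from antagonism of bradykinin-stimulated inositol monophosphate accumulation in CHOdhfr- cells stably transfected with the human B2 receptor.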

Assay [12] has as its target T4, B2 bradykinin receptor. The assay can be described thus: Displacement of [3H]BK from human bradykinin B2 receptor transfected in CHO cells. It counts as cell-based. The method in brief:
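pKi from inhibition of specific [3H]-BK binding to membrane preparations of CHO cells stably transfected with the human B2 receptor.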
For orientation: Displacement assays read how much labelled ligand stays bound in the presence of the test substance.

The source made the active and inactive calls. No cut-off for these calls is given here.

Regarding `Cc1cc(C)c2cccc(OCc3c(Cl)ccc(S(=O)(=O)NC4(C(=O)N5CCN(C(=O)[C@@H](N)CCC[N+](C)(C)C)CC5)CCOCC4)c3Cl)c2n1` [FASITIBANT], the Activity was found to be 13% in assay [1], 60% in assay [4], 63% in [5] and 39% in assay [6]. The result in assay [2] and in assay [3] was inactive. Further, the Ki in assay [7] was > 10000 nM.
As for `Cc1cc(C)c2cccc(OCc3c(Cl)ccc(S(=O)(=O)NC(C)(C)C(=O)N4CCN(C(=O)C[C@@H](N)CCCN(C)C)CC4)c3Cl)c2n1`, the Activity is 63% in assay [8] and 20% in [9]. Also, the Kb in assay [10] was 0.1 nM. For the same molecule, the Ki in [7] is > 10000 nM.
On to `Cc1cc(C)c2cccc(OCc3c(Cl)ccc(S(=O)(=O)NC4(C(=O)N5CCN(C(=O)[C@@H](N)CCCCN(C)C)CC5)CCCC4)c3Cl)c2n1`, for which the Kb in assay [11] is 0.794 nM; in assay [10], 0.158 nM. For the same molecule, the Activity in [8] is 67%; in [9], 29%. Moreover, the values for the Ki in assay [7] and in assay [12] were > 10000 nM and 1.58 nM, respectively.
In the case of `Cc1cc(C)c2cccc(OCc3c(Cl)ccc(S(=O)(=O)NC(C)(C)C(=O)N4CCN(C(=O)[C@@H](N)CCCN(C)C)CC4)c3Cl)c2n1`, the Activity worked out at 79% in assay [8] and 39% in assay [9]. Further, the Kb in [10] is 0.1 nM. In assay [7], the Ki was > 10000 nM.
In the case of `Cc1cc(C)c2cccc(OCc3c(Cl)ccc(S(=O)(=O)N4CCC[C@@H]4C(=O)NCCCNC(=O)c4ccc(C(=N)N)cc4)c3Cl)c2n1`, the values for the Kb in [11] and in assay [10] were 0.398 nM and 0.316 nM, respectively. The Activity in assay [8] worked out at 100%; in [5], 73%; in assay [9], 96%. Also, the Ki in assay [7] was > 10000 nM; in [12], 0.398 nM.
For the molecule `Cc1cc(C)c2cccc(OCc3c(Cl)ccc(S(=O)(=O)NC(C)(C)C(=O)N4CCN(C(=O)[C@@H](N)CCCCNC(=N)N)CC4)c3Cl)c2n1`, the Kb was 0.794 nM in assay [11] and 0.1 nM in assay [10]. The Activity in assay [8] stood at 78%; in assay [9] it was 54%. For the same molecule, the Ki in assay [7] is > 10000 nM; in [12], 0.631 nM.
Regarding `Cc1cc(C)c2cccc(OCc3c(Cl)ccc(S(=O)(=O)NC4(C(=O)N5CCN(C(=O)C[C@@H](N)CCCN(C)C)CC5)CCCC4)c3Cl)c2n1`, the values for the Kb in assay [11] and in assay [10] were 1.58 nM and 0.0398 nM, respectively. Further, the Activity in assay [8] stood at 51%; in [9], 21%. In addition, the figures for the Ki in assay [7] and in assay [12] were > 10000 nM and 0.631 nM, respectively.
`Cc1cc(C)c2cccc(OCc3c(Cl)ccc(S(=O)(=O)NC4(C(=O)N5CCN(C(=O)[C@@H](N)CCCCNC(=N)N)CC5)CCCC4)c3Cl)c2n1`: the Kb in [11] was 0.251 nM; in [10], 0.1 nM. The Activity in assay [8] worked out at 75%; in assay [9], 36%. For the same molecule, the Ki was > 10000 nM in [7] and 1 nM in assay [12].
Regarding `Cc1cc(C)c2cccc(OCc3c(Cl)ccc(S(=O)(=O)NC(C)(C)C(=O)N4CCN(C(=O)[C@@H](N)CCCCN(C)C)CC4)c3Cl)c2n1`, the Activity worked out at 69% in [8] and 37% in assay [9]. In addition, the Kb in [10] was 0.2 nM. The Ki in assay [7] is > 10000 nM.

Usually Ki stands for the equilibrium dissociation constant of an inhibitor or competing ligand from its target.
